From ChEMBL document CHEMBL4725282, “Discovery of a Conformationally Constrained Oxazolidinone with Improved Safety and Efficacy Profiles for the Treatment of Multidrug-Resistant Tuberculosis” (J Med Chem, 2020)
Converted amounts (≈) assume the structure as drawn.

Assays:
[1] = Inhibition of mitochondrial protein synthesis in rat H9c2 cells measured after 5 days by ELISA; assay type: cell-based; conditions: H9c2, 120 h
Method in brief: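 H9C2 cells in DMEM with 10% FBS, seeded 1500/well. After 18 h, compound added at final 0.03–200 μM (3-fold series), then 5 days at 37 °C, 5% CO2; 0.5% DMSO negative control. MPS inhibition read by MitoBiogenesis In-Cell ELISA; IC50 calculated.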

[2] = tested on: Mycobacterium tuberculosis; assay: Antitubercular activity against Mycobacterium tuberculosis H37Rv incubated for 7 days by microplate alamar blue assay; assay type: functional; conditions: 168 h, time 7 day
Method in brief: (§1)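 MIC determined by microplate alamar blue assay (MABA) following a published protocol.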

[3] = Stability in CD-1 mouse liver microsome at 1 uM measured after 30 mins in absence of NADPH by LC-MS/MS analysis; assay type: ADME; conditions: microsomes, 0.5 h
Method in brief: (§2)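 Liver microsomes (male CD-1 mouse or pooled human), 1 mg/mL protein, compound 1 µM, 37°C with shaking. Started with 1 mM NADPH or run without cofactor. Quenched with ice-cold ACN/MeOH containing internal standard. Parent quantified by LC-MS/MS; 30 min concentration normalised to time zero.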

[4] = Stability in CD-1 mouse liver microsome assessed as parent compound remaining at 1 uM measured after 30 mins in presence of NADPH by LC-MS/MS analysis; assay type: ADME; conditions: liver microsomes, read-out: Stabilty; method in brief: as §2
[5] = tested on: Vero; assay: Cytotoxicity against African green monkey Vero cells assessed as reduction in cell viability measured after 48 hrs by MTT assay; assay type: cell-based; conditions: Chlorocebus sabaeus
Method in brief: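 Cytotoxicity on Vero or HepG2 cells by MTT assay, run as previously reported.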

[6] = AUC (0 to infinity) in Balb/c mouse at 25 mg/kg, po by LC-MS/MS analysis; assay type: ADME, organism-based; parameters: route oral, time infinity, dose 25 mg/kg; conditions: in vivo
Method in brief: (§3)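 Female BALB/c mice (20–25 g), five per route. Oral dose 25 mg/kg in 0.5% carboxymethyl cellulose; i.v. dose 2.5 mg/kg in 10% DMSO/physiological saline. Blood sampled 5 min–72 h after p.o. and 2 min–48 h after i.v. Analyte quantified by LC/MS/MS (ESI positive, C18, isocratic methanol/water). Parameters from non-compartmental analysis.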

[7] = MRT (0 to infinity) in Balb/c mouse at 25 mg/kg, po by LC-MS/MS analysis; assay type: ADME, organism-based; conditions: in vivo; method in brief: as §3
[8] = Tmax in Balb/c mouse at 25 mg/kg, po by LC-MS/MS analysis; assay type: ADME, organism-based; conditions: in vivo
Method in brief: (§4)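 Female BALB/c mice, 20-25 g, five per route. Dosed 25 mg/kg p.o. in 0.5% carboxymethyl cellulose or 2.5 mg/kg i.v. in 10% DMSO/saline. Blood sampled 5 min-72 h (p.o.) or 2 min-48 h (i.v.), quantified by LC/MS/MS with ESI+. Parameters by non-compartmental analysis; F = (AUCpo×dose_iv)/(AUCiv×dose_po)×100%.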

[9] = AUC (0 to t) in Balb/c mouse at 25 mg/kg, po by LC-MS/MS analysis; assay type: ADME, organism-based; parameters: dose 25 mg/kg; conditions: in vivo; method in brief: as §3
[10] = MRT (0 to t) in Balb/c mouse at 25 mg/kg, po by LC-MS/MS analysis; assay type: ADME, organism-based; conditions: in vivo; method in brief: as §3
[11] = Cmax in Balb/c mouse at 25 mg/kg, po by LC-MS/MS analysis; assay type: ADME, organism-based; parameters: route oral, dose 25 mg/kg; conditions: in vivo; method in brief: as §3
[12] = Terminal half life in Balb/c mouse at 25 mg/kg, po by LC-MS/MS analysis; assay type: ADME, organism-based; conditions: in vivo, read-out: beta t1/2 (converted); method in brief: as §4
[13] = tested on: Mycobacterium tuberculosis; assay: Antitubercular activity against Mycobacterium tuberculosis isolate 12525 incubated for 7 days by microplate alamar blue assay; assay type: functional; conditions: isolate 12525, 168 h, time 7 day; method in brief: as §1
[14] = Mycobacterium tuberculosis, H37Rv, read-out: MIC

Structure (SMILES)	IC50 [1]	MIC [2, 14]	IC50 [5]	also measured
COC(=O)NC[C@@H]1OC(=O)N2c3cc(F)c(N4CCSCC4)cc3OC[C@@H]12	> 100 µM	0.03 µg/mL (≈ 0.0755 µM)	–	Stabilty [3]: Stable; remaining at 0.5 h, 1 µM [4]: 3.59%
CC(=O)OC[C@@H]1OC(=O)N2c3cc(F)c(N4CCSCC4)cc3OC[C@@H]12	–	> 1 µg/mL	–	–
NC[C@@H]1OC(=O)N2c3cc(F)c(N4CCSCC4)cc3OC[C@@H]12	> 100 µM	–	36 µg/mL (≈ 106 µM)	MIC [2]: 0.03 µg/mL (≈ 0.0884 µM); Stabilty [3]: Stable; remaining at 0.5 h, 1 µM [4]: 15.8%
O=C1O[C@@H](CNc2ccon2)[C@@H]2COc3cc(N4CCSCC4)c(F)cc3N12	> 100 µM	0.03 µg/mL (≈ 0.0738 µM)	–	Stabilty [3]: Stable; remaining at 0.5 h, 1 µM [4]: 0%
O=C(NC[C@@H]1OC(=O)N2c3cc(F)c(N4CCSCC4)cc3OC[C@@H]12)c1ccncc1	> 100 µM	0.16 µg/mL (≈ 0.36 µM)	–	Stabilty [3]: Stable; remaining at 0.5 h, 1 µM [4]: 20.8%
CC(=O)NC[C@@H]1OC(=O)N2c3cc(F)c(N4CCOCC4)cc3OC[C@@H]12	51.2 µM	0.89 µg/mL (≈ 2.44 µM)	> 64 µg/mL	–
O=C(NC[C@@H]1OC(=O)N2c3cc(F)c(N4C5CCC4CSC5)cc3OC[C@@H]12)c1ccncc1	–	2.83 µg/mL (≈ 6.01 µM)	> 64 µg/mL	–
CC(=O)NC[C@@H]1OC(=O)N2c3cc(F)c(N4CCSCC4)cc3OC[C@H]12 (racemic)	–	> 32 µg/mL	–	–
O=C1O[C@@H](Cn2ccnn2)[C@@H]2COc3cc(N4CCSCC4)c(F)cc3N12	> 100 µM	0.23 µg/mL (≈ 0.588 µM)	–	Stabilty [3]: Stable; remaining at 0.5 h, 1 µM [4]: 21.7%
CC(=O)NC[C@@H]1OC(=O)N2c3cc(F)c(N4C5CCC4CSC5)cc3OC[C@@H]12	–	0.92 µg/mL (≈ 2.26 µM)	58.5 µg/mL (≈ 144 µM)	–
CC(=O)NC[C@@H]1OC(=O)N2c3cc(F)c(N4CCSCC4)cc3OC[C@@H]12 (racemic)	–	–	–	MIC [2]: 0.16 µg/mL (≈ 0.419 µM)
O=C(NC[C@@H]1OC(=O)N2c3cc(F)c(N4C5CCC4CSC5)cc3OC[C@@H]12)C1CC1	–	0.98 µg/mL (≈ 2.26 µM)	> 64 µg/mL	–
O=C1O[C@@H](CO)[C@@H]2COc3cc(N4CCSCC4)c(F)cc3N12 (racemic)	–	3.79 µg/mL (≈ 11.1 µM)	–	–
CC(=O)N(C)C[C@@H]1OC(=O)N2c3cc(F)c(N4CCSCC4)cc3OC[C@@H]12	–	> 1 µg/mL	–	–
CNC[C@@H]1OC(=O)N2c3cc(F)c(N4CCSCC4)cc3OC[C@@H]12	–	> 32 µg/mL	46.5 µg/mL (≈ 132 µM)	–
O=C(NC[C@@H]1OC(=O)N2c3cc(F)c(N4C5CCC4CSC5)cc3OC[C@@H]12)C1CCC1	–	0.97 µg/mL (≈ 2.17 µM)	34.7 µg/mL (≈ 77.5 µM)	–
CC(C)C(=O)NC[C@@H]1OC(=O)N2c3cc(F)c(N4CCSCC4)cc3OC[C@@H]12	> 100 µM	0.1 µg/mL (≈ 0.244 µM)	–	Stabilty [3]: Stable; remaining at 0.5 h, 1 µM [4]: 6.02%
O=C1O[C@@H](Cn2ccnn2)[C@@H]2COc3cc(N4CC5(COC5)C4)c(F)cc3N12	–	> 32 µg/mL	> 64 µg/mL	–
CC(=O)NC[C@@H]1OC(=O)N2c3ccc(N4CCSCC4)cc3OC[C@@H]12	–	0.79 µg/mL (≈ 2.17 µM)	> 64 µg/mL	–
NC[C@@H]1OC(=O)N2c3cc(F)c(N4CCSCC4)cc3OC[C@@H]12 (racemic)	–	–	–	MIC [2]: 0.1 µg/mL (≈ 0.295 µM)

Structure (SMILES)	IC50 [1]	MIC [2, 14]	IC50 [5]	also measured
O=C(NC[C@@H]1OC(=O)N2c3cc(F)c(N4CCSCC4)cc3OC[C@@H]12)C1CC1	> 100 µM	0.03 µg/mL (≈ 0.0736 µM)	–	Stabilty [3]: Stable; remaining at 0.5 h, 1 µM [4]: 15%
O=C1O[C@@H](CO)[C@H]2COc3cc(N4CCSCC4)c(F)cc3N12 (racemic)	–	> 32 µg/mL	–	–
CC(=O)NC[C@@H]1OC(=O)N2c3cc(F)c(N4CCS(=O)(=O)CC4)cc3OC[C@@H]12	26 µM	0.93 µg/mL (≈ 2.25 µM)	–	AUC(0-inf) [6]: 1480 ng·h/mL; MRT inf [7]: 14.3 h; Tmax [8]: 1 h; AUC(0-t) [9]: 1250 ng·h/mL; MRT last [10]: 10.3 h; Cmax [11]: 118 ng/mL; half-life [12]: 7.64 h
O=C(NC[C@@H]1OC(=O)N2c3cc(F)c(N4CCSCC4)cc3OC[C@@H]12)c1cnccn1	> 100 µM	0.12 µg/mL (≈ 0.269 µM)	40.7 µg/mL (≈ 91.3 µM)	Stabilty [3]: Stable; remaining at 0.5 h, 1 µM [4]: 6.85%
O=C(NC[C@@H]1OC(=O)N2c3cc(F)c(N4CCSCC4)cc3OC[C@@H]12)C1CCC1	53.7 µM	0.03 µg/mL (≈ 0.0712 µM)	–	Stabilty [3]: Stable; remaining at 0.5 h, 1 µM [4]: 4%
O=C(NC[C@@H]1OC(=O)N2c3cc(F)c(N4CC5(COC5)C4)cc3OC[C@@H]12)C1CCC1	–	4.2 µg/mL (≈ 10.1 µM)	–	–
CC(=O)N(C[C@@H]1OC(=O)N2c3cc(F)c(N4CCSCC4)cc3OC[C@@H]12)C(C)=O	–	0.34 µg/mL (≈ 0.803 µM)	> 64 µg/mL	–
CC(C)C(=O)NC[C@@H]1OC(=O)N2c3cc(F)c(N4C5CCC4CSC5)cc3OC[C@@H]12	–	1.48 µg/mL (≈ 3.4 µM)	> 64 µg/mL	–
CO[C@H]1/C=C/O[C@@]2(C)Oc3c(C)c(O)c4c(O)c(c(/C=N/N5CCN(C)CC5)c(O)c4c3C2=O)NC(=O)/C(C)=C\C=C\[C@H](C)[C@H](O)[C@@H](C)[C@@H](O)[C@@H](C)[C@H](OC(C)=O)[C@@H]1C [RIFAMPIN]	–	–	–	MIC [13]: > 10 µg/mL
CS(=O)(=O)NC[C@@H]1OC(=O)N2c3cc(F)c(N4CCSCC4)cc3OC[C@@H]12	–	3.9 µg/mL (≈ 9.34 µM)	–	–
O=C1O[C@@H](CNc2ccon2)[C@@H]2COc3cc(N4C5CCC4CSC5)c(F)cc3N12	–	2.52 µg/mL (≈ 5.83 µM)	> 64 µg/mL	–
CC(=O)NC[C@@H]1OC(=O)N2c3cc(F)c(N4CC5(COC5)C4)cc3OC[C@@H]12	–	3.92 µg/mL (≈ 10.4 µM)	–	–
O=C(NC[C@@H]1OC(=O)N2c3cc(F)c(N4C5CCC4CSC5)cc3OC[C@@H]12)c1cnccn1	–	> 32 µg/mL	9.53 µg/mL (≈ 20.2 µM)	–
CC(=O)NC[C@@H]1OC(=O)N2c3cc(F)c(N4CCC(F)(F)CC4)cc3OC[C@@H]12	10.1 µM	0.91 µg/mL (≈ 2.28 µM)	–	–
NC[C@@H]1OC(=O)N2c3cc(F)c(N4CCSCC4)cc3OC[C@H]12 (racemic)	–	> 32 µg/mL	–	–
CC(=O)NC[C@H]1OC(=O)N2c3cc(F)c(N4CCSCC4)cc3OC[C@H]12	–	> 32 µg/mL	–	–
O=C(NC[C@@H]1OC(=O)N2c3cc(F)c(N4CC5(COC5)C4)cc3OC[C@@H]12)C1CC1	–	3.09 µg/mL (≈ 7.66 µM)	–	–
O=C1O[C@@H](Cn2ccnn2)[C@@H]2COc3cc(N4C5CCC4CSC5)c(F)cc3N12	–	> 32 µg/mL	> 64 µg/mL	–
COC(=O)NC[C@@H]1OC(=O)N2c3cc(F)c(N4C5CCC4CSC5)cc3OC[C@@H]12	–	1.68 µg/mL (≈ 3.97 µM)	> 64 µg/mL	–
